Three molecules from ChEMBL document CHEMBL1250523, “Synthesis and biological activities of new di- and trimeric quinoline derivatives” (Bioorg Med Chem, 2010) can be followed below.

Structures are written as SMILES.

Assay type in all cases: protein assay
Test [1] has as its target Bcl-xL/BH3-interacting domain death agonist (Homo sapiens, UniProt Q07817). Put plainly: Inhibition of GST-tagged Bcl-xl/FITC-conjugated Bid interaction by fluorescence polarisation assay.
Another test concerns the target Bcl-xL/BAX (Homo sapiens, UniProt Q07812+Q07817). As to the kind of experiment: Inhibition of GST-tagged Bcl-xl/FITC-conjugated Bax interaction by fluorescence polarisation assay.
Test [2] has as its target Bcl-xL/Bcl-2-binding component 3 (Homo sapiens, UniProt Q07817+Q9BXH1). As to the kind of experiment: Inhibition of GST-tagged Bcl-xl/FITC-conjugated PUMA interaction by fluorescence polarisation assay.
In test [3] the target is Apoptosis regulator BAX/Induced myeloid leukemia cell differentiation protein Mcl-1 (Homo sapiens, UniProt Q07812+Q07820). Put plainly: Inhibition of GST-tagged Mcl-1/FITC-conjugated Bax interaction by fluorescence polarisation assay. Put shortly:
(§1)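 Recombinant GST-fused anti-apoptotic protein (Bcl-xl, Bcl-2, Bfl-1 or Mcl-1, each lacking its C-terminal tail) at 100 nM, incubated in the dark with 15 nM N-terminally FITC-labelled BH3 peptide (Bak, Bax, Bid or Bim) and a range of compound concentrations. Fluorescence polarisation was read, and IC50 was derived from the concentration-response curve.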

Test [4] concerns the target Bcl-xL/Bcl-2-like protein 11 (Homo sapiens, UniProt Q07817). Put plainly: Inhibition of GST-tagged Bcl-xl/FITC-conjugated Bim interaction by fluorescence polarisation assay.
In test [5] the target is Apoptosis regulator BAX/Bcl-2-related protein A1 (Homo sapiens, UniProt Q07812+Q16548). As to the kind of experiment: Inhibition of GST-tagged Bfl-1/FITC-conjugated Bax interaction by fluorescence polarisation assay. Put shortly:
as §1

Test [6] addresses Apoptosis regulator BAX/Bcl-2 (Homo sapiens, UniProt P10415+Q07812). As to the kind of experiment: Inhibition of GST-tagged Bcl-2/FITC-conjugated Bax interaction by fluorescence polarisation assay. Put shortly:
as §1

A further test addresses Bcl-xL/BAK (Homo sapiens, UniProt Q07817). As to the kind of experiment: Inhibition of GST-tagged […]/FITC-conjugated Bak interaction by fluorescence polarisation assay.

Chain of Bcl-xL/Bcl-2-like protein 11 (Q07817 whole entry): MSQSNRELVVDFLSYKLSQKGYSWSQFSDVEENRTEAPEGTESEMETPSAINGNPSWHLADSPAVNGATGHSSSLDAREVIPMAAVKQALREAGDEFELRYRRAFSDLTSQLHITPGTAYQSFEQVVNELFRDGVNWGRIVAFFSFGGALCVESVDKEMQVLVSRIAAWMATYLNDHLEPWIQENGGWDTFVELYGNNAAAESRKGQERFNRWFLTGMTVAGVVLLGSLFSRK
Chain of Bcl-xL/Bcl-2-like protein 11 (O43521 whole entry, further chain): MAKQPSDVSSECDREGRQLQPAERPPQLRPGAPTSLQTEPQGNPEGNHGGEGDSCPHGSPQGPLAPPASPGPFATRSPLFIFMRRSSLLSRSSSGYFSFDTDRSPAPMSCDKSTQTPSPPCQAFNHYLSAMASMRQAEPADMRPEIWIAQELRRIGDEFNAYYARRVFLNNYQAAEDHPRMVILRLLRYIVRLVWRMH
Chain of Bcl-xL/BAK (Q07817 whole entry): as the sequence (Q07817 whole entry) above
Chain of Bcl-xL/BAK (Q16611 whole entry, further chain): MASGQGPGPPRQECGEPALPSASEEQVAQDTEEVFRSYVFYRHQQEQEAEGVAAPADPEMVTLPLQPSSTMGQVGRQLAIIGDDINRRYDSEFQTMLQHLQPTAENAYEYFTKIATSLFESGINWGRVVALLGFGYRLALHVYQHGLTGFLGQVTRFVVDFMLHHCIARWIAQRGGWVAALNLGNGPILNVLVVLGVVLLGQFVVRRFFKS
Chain of Bcl-xL/Bcl-2-binding component 3 (Q07817 whole entry): as the sequence (Q07817 whole entry) above
Chain of Bcl-xL/Bcl-2-binding component 3 (Q9BXH1 whole entry): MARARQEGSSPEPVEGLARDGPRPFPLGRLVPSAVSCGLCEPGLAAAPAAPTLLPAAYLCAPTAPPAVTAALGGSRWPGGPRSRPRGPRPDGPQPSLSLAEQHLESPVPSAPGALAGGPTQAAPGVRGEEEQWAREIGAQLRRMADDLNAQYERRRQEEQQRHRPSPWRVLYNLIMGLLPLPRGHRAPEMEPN
Chain of Bcl-xL/BAX (Q07817 whole entry): as the sequence (Q07817 whole entry) above
Chain of Bcl-xL/BAX (Q07812 whole entry): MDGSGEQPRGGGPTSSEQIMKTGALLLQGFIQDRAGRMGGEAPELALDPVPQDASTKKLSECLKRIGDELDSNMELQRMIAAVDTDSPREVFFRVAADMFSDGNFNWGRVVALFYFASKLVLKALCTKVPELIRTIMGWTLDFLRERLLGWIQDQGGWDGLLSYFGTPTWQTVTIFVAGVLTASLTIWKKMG
Chain of Bcl-xL/BH3-interacting domain death agonist (Q07817 whole entry, the tested form may be a part): as the sequence (Q07817 whole entry) above
Chain of Bcl-xL/BH3-interacting domain death agonist (P55957 whole entry, further chain, the tested form may be a part): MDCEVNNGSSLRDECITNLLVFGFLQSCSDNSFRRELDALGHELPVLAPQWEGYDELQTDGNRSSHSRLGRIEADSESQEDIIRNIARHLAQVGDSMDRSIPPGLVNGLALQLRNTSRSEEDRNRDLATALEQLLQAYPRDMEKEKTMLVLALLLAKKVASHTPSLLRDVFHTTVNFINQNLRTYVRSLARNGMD
Chain of Apoptosis regulator BAX/Bcl-2-related protein A1 (Q07812 whole entry): as the sequence (Q07812 whole entry) above
Chain of Apoptosis regulator BAX/Bcl-2-related protein A1 (Q16548 whole entry): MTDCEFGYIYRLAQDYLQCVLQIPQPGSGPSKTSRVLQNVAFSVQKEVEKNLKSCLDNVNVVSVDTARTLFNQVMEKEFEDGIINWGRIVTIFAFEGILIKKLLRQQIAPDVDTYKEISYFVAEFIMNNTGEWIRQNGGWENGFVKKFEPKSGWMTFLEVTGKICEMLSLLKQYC
Chain of Apoptosis regulator BAX/Bcl-2 (P10415 whole entry): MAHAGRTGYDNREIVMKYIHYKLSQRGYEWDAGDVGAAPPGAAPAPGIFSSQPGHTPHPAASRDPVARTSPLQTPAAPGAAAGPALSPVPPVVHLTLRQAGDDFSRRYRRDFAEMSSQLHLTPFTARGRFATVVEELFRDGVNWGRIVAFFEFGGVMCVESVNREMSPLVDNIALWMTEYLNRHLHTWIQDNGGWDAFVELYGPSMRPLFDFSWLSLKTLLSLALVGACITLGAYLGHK
Chain of Apoptosis regulator BAX/Bcl-2 (Q07812 whole entry): as the sequence (Q07812 whole entry) above
Chain of Apoptosis regulator BAX/Induced myeloid leukemia cell differentiation protein Mcl-1 (Q07820 whole entry, the tested form may be a part): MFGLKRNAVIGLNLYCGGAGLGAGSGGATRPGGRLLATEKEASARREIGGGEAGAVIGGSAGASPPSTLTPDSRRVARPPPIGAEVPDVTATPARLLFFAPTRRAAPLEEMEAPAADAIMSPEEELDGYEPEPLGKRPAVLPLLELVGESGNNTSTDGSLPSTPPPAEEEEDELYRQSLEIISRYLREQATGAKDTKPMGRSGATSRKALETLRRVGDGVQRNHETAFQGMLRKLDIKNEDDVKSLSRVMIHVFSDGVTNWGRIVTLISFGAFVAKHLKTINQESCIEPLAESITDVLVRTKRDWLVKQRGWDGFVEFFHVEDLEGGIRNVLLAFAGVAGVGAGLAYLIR
Chain of Apoptosis regulator BAX/Induced myeloid leukemia cell differentiation protein Mcl-1 (Q07812 whole entry, the tested form may be a part): as the sequence (Q07812 whole entry) above

For `CCC(C)c1cc(-c2cc3c(CC(C)C)cc(-c4cc5c(C(C)C)cccc5nc4OC)cc3nc2OC)cc2nc(OC)ccc12` (racemic), the IC50 in test [1] was found to be 27 µM; against Bcl-xL/BAX, 26 µM; in test [2] it was 42 µM; in test [3] it was 45.5 µM; in test [4], 92.5 µM; in test [5], 68 µM. The IC50 came out at 43 µM in test [6] and 25 µM against Bcl-xL/BAK.
On to `COc1ccc2c(CC(C)C)cc(-c3cc4c(C(C)C)cccc4nc3OC)cc2n1`, for which the IC50 is more than 1000 µM in test [1]; more than 1000 µM against Bcl-xL/BAX; more than 1000 µM in test [2]; 29 µM in test [4]; more than 1000 µM against Bcl-xL/BAK.
Take `CCOc1nc2ccccc2cc1-c1cc(C(C)C)c2cc(-c3cc(C(C)C)c4ccc(OC)nc4c3)c(OC)nc2c1`: the IC50 in test [1] was 21 µM; against Bcl-xL/BAX, 243 µM; in test [2] it was 54 µM; in test [4] it was 47 µM; against Bcl-xL/BAK it was 74 µM.
